Laboratory results reported in ChEMBL document CHEMBL1139307, “1-Naphthyl and 4-indolyl arylalkylamines as selective monoamine reuptake inhibitors” (Bioorg Med Chem Lett, 2009).

Experiments:
[1] = target: Sodium-dependent dopamine transporter (Rattus norvegicus, UniProt P23977); test: Displacement of [125I]RTI55 from DAT in Sprague-dawley rat striatum by liquid scintillation spectrophotometry
Method in brief: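 Membranes from tissue homogenized in 10 vol of 0.32 M sucrose/10 mM sodium phosphate buffer, pH 7.4, and spun three times at 48,000g for 10 min. Cold-Tris filtration used BSA-presoaked GF/B filters, with WF-23 defining non-specific binding.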

Transporter = Transporter (Rattus norvegicus, UniProt Q63380); test: Displacement of [3H]nisoxetine from Sprague-dawley rat NET by liquid scintillation spectrophotometry
Sequence of Transporter (Q63380 whole entry): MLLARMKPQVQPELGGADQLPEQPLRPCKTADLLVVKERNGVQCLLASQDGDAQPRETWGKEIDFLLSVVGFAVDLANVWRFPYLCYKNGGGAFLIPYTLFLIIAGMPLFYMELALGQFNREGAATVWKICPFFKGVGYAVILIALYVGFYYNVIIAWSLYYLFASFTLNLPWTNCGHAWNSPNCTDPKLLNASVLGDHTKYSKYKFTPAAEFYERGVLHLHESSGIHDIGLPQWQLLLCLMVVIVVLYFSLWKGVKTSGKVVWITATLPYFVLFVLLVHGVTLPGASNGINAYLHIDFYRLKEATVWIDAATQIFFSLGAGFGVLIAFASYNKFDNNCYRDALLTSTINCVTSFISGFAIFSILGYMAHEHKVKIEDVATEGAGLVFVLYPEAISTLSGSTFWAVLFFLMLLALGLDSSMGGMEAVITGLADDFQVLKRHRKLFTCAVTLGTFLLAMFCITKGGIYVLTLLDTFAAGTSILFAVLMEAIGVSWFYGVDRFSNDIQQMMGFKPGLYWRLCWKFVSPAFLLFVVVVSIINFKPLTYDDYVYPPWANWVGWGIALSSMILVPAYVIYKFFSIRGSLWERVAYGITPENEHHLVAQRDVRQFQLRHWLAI

[2] = target: Sodium-dependent serotonin transporter (Rattus norvegicus, UniProt P31652); test: Displacement of [3H]citalopram from SERT in Sprague-dawley rat frontal cortex by liquid scintillation spectrophotometry; format: tissue-based
Sequence of Sodium-dependent serotonin transporter (P31652 whole entry): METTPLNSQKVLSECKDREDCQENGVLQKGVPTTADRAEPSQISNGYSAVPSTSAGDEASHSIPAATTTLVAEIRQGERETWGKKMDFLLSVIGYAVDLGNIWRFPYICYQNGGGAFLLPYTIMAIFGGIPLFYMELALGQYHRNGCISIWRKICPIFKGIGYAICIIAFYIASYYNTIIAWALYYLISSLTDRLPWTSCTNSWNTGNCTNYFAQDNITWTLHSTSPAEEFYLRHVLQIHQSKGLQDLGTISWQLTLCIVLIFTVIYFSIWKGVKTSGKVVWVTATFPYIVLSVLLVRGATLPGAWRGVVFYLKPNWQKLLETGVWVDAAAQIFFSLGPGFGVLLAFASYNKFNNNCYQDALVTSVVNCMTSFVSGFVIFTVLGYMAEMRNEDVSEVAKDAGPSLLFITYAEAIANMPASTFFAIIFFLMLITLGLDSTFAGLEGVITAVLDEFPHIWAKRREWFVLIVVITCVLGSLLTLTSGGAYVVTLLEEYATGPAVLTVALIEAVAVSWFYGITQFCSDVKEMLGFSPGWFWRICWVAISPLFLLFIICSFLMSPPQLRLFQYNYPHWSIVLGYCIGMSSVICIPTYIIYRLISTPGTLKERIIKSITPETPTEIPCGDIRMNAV

Sequence of Sodium-dependent dopamine transporter (P23977 whole entry): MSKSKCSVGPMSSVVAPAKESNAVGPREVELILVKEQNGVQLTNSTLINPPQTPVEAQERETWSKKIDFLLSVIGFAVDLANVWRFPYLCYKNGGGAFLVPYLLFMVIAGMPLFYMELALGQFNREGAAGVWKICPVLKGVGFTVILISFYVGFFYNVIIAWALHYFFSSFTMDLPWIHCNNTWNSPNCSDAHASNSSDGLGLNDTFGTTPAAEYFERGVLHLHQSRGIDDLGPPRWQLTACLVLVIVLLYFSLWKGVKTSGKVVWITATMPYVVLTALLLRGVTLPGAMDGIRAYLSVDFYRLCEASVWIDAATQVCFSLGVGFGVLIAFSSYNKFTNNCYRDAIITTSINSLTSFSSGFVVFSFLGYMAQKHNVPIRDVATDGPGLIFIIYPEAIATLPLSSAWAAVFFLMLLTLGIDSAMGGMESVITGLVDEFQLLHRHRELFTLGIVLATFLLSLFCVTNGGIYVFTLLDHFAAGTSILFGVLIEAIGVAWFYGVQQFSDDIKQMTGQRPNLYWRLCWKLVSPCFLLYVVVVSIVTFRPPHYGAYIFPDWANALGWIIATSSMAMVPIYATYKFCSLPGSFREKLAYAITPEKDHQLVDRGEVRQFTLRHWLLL

IC50 [1] [nM] | Ki (Transporter) [nM] | Ki [2] [nM] | SMILES
309 | 52.1 | 30.2 | CNCC[C@H](c1cccs1)c1cccc2ccccc12
7.21 | 95 | 1.68 | CNCC[C@H](c1ccc(Cl)c(Cl)c1)c1cccc2[nH]ccc12
405 | 109 | 9.5 | CNCCC[C@@H](c1cccs1)c1cccc2ccccc12
466 | 7.9 | 39.7 | CNCCC[C@H](c1cccs1)c1cccc2ccccc12
209 | > 10000 | 49.9 | CNCCC[C@@H](c1ccc(Cl)c(Cl)c1)c1cccc2ccccc12
9.7 | 1640 | 5.3 | CNCC[C@H](c1ccc(Cl)c(Cl)c1)c1cccc2ccccc12
14.3 | 360 | 2.72 | CNCCC[C@@H](c1ccc(Cl)c(Cl)c1)c1cccc2[nH]ccc12
– | 13.8 | 31.9 | CNCC[C@H](c1cccs1)c1cccc2[nH]ccc12
318 | 9 | 72.9 | CNCCC[C@H](c1cccs1)c1cccc2[nH]ccc12
35.8 | 1630 | 86 | CNCC[C@@H](c1ccc(Cl)c(Cl)c1)c1cccc2ccccc12
61.2 | 2480 | 4.1 | CNCCC[C@H](c1ccc(Cl)c(Cl)c1)c1cccc2ccccc12
230 | 139 | 12.1 | CNCC[C@@H](c1cccs1)c1cccc2ccccc12
14.9 | 35.4 | 3.63 | CNCC[C@@H](c1ccc(Cl)c(Cl)c1)c1cccc2[nH]ccc12
– | 102 | 166 | CNCC[C@@H](c1cccs1)c1cccc2[nH]ccc12
957 | 79.7 | 271 | CNCCC[C@@H](c1cccs1)c1cccc2[nH]ccc12
3.8 | 4840 | 0.82 | CNCCC[C@H](c1ccc(Cl)c(Cl)c1)c1cccc2[nH]ccc12
